In ChEMBL document CHEMBL4613247, “Antioxidant Activity of Compounds Isolated from Elaeagnus umbellata Promotes Human Gingival Fibroblast Well-Being” (J Nat Prod, 2020):
Activity calls are given as the source filed them. No cut-off for these calls is given here.

Experiments:
Fibroblast [1] = test: Antioxidant activity in human Gingival fibroblast assessed as reduction in H202-induced intracellular ROS level by measuring ROS production at […] after 72 hrs by H2DCFDA staining based fluorescence method (reference value: 181.9 +/- 7.4%); assay type: functional; design: scale not given: the % may be the effect or the level left
In short: (§1)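 hGF seeded 5000 cells/well, treated 72 h with or without H2O2 (200 μM); then 30 min in PBS-glucose with 50 μM DCFH2-DA. DCF fluorescence read at 485/520 nm. Cells then fixed, crystal-violet stained and SDS-solubilized, with absorbance at 595 nm. Fluorescence normalized to A595 and expressed as % of control. Mean ± SD, three replicates, two independent experiments.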

Fibroblast [2] = test: Protection against H202-induced cell cycle blockade in human Gingival fibroblast assessed as accumulation at G0/G1 phase after 72 hrs by flow cytometry (reference value: 42.2%); assay type: functional
In short: (§2)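 hGF seeded at 80 000 cells/well and treated in complete medium 72 h (1–5 μM) with or without H2O2 (200 μM). Percentage of cells in G0/G1, S and G2/M measured on a Muse cell analyzer with a cell cycle kit. Mean ± SD, two replicates, two independent experiments.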

Fibroblast [3] = test: Protection against H202-induced cell cycle blockade in human Gingival fibroblast assessed as accumulation at S phase after 72 hrs by flow cytometry (reference value: 11.6%); assay type: functional; in short: as §2
Fibroblast [4] = test: Protection against H202-induced cell cycle blockade in human Gingival fibroblast assessed as accumulation at G2/M phase after 72 hrs by flow cytometry (reference value: 39.3%); assay type: functional; in short: as §2
Fibroblast [5] = test: Protective activity against H202-induced cell death in human Gingival fibroblast assessed as cell proliferation after 72 hrs by MTS assay (reference value: 50.9 +/- 4%); assay type: functional
In short: (§3)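 hGF (passage 4–7) seeded at 1500 cells/well. After 24 h, starved 6 h in noncomplete medium, then treated 72 h (5 nM–50 μM range, 0.5% DMSO final) with or without H2O2 (200 μM). Read by MTS absorbance at 490 nm as % proliferation vs control (100%). Mean ± SD, three replicates, two independent experiments.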

Fibroblast [6] = test: Induction of cell proliferation in human Gingival fibroblast at 1 uM after 72 hrs by MTS assay; assay type: functional; in short: as §3
Fibroblast [7] = test: Effect on p21 mRNA expression in human Gingival fibroblast at 1 uM after 72 hrs by RT-PCR method; assay type: ADME, cell-based
In short: (§4)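 hGF (3500 cells/cm2) in complete medium, treated 72 h with or without H2O2 (200 μM). Real-time RT-PCR of total RNA for p53, p21 and p16INK4A. Levels normalized to β-actin and relative expression taken from Ct. Fold change vs control set to 1. Mean ± SD, two independent experiments in duplicate.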

Fibroblast [8] = test: Downregulation of LPS-induced IL-8 expression in human Gingival fibroblast at 1 to 5 uM after 72 hrs by RT-PCR analysis; assay type: functional, cell-based
In short: (§5)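 hGF (3500 cells/cm2) in complete medium, 1–5 μM for 72 h with or without LPS (1 μg/mL). Total RNA extracted, then real-time RT-PCR. mRNA normalized to β-actin and relative expression calculated from Ct. Specificity checked by melting curve and gel. Fold change vs control set to 1. Mean ± SD of two independent experiments in duplicate.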

Fibroblast [9] = test: Upregulation of IL-10 expression in LPS-stimulated human Gingival fibroblast at 1 to 5 uM after 72 hrs by RT-PCR analysis; assay type: functional, cell-based; in short: as §5
Fibroblast [10] = test: Effect on p16Ink4a mRNA expression in human Gingival fibroblast at 1 uM after 72 hrs by RT-PCR method; assay type: ADME, cell-based; in short: as §4
Fibroblast [11] = test: Protection against H202-induced cell death in human Gingival fibroblast assessed as dead cell at 1 to 5 uM after 72 hrs by flow cytometry (reference value: 14.9%); assay type: functional
Fibroblast [12] = test: Protection against H202-induced oxidative stress in human Gingival fibroblast assessed as reduction in p16Ink4a expression at 1 to 5 uM after 72 hrs by RT-PCR analysis; assay type: functional, cell-based; in short: as §4
Fibroblast [13] = test: Induction of cell cycle arrest in human Gingival fibroblast assessed as accumulation at G2/M phase at 1 uM incubated for 72 hrs by flow cytometry (reference value: 14.9%); assay type: cell-based; in short: as §2
Fibroblast [14] = test: Protection against H202-induced oxidative stress in human Gingival fibroblast assessed as reduction in p53 expression at 1 to 5 uM after 72 hrs by RT-PCR analysis; assay type: functional, cell-based; in short: as §4
Fibroblast [15] = test: Induction of cell cycle arrest in human Gingival fibroblast assessed as accumulation at S phase at 1 uM incubated for 72 hrs by flow cytometry (reference value: 5%); assay type: cell-based; in short: as §2
Fibroblast [16] = test: Induction of cell cycle arrest in human Gingival fibroblast assessed as accumulation at G0/G1 phase at 1 uM incubated for 72 hrs by flow cytometry (reference value: 76.3%); assay type: cell-based; in short: as §2
Fibroblast [17] = test: Antioxidant activity in human Gingival fibroblast assessed as reduction in intracellular ROS level at 1 uM after 72 hrs by H2DCFDA staining based fluorescence method; assay type: functional, cell-based
In short: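 hGF (passage 4–7) seeded 5000 cells/well, treated 72 h in complete medium with or without H2O2 200 μM. Then loaded with 50 μM DCFH2-DA in PBS-glucose for 30 min. DCF fluorescence read at ex 485/em 520 nm and normalized to crystal violet absorbance at 595 nm. Expressed as % of control; three replicates, two independent experiments.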

Fibroblast [18] = test: Induction of cell death in human Gingival fibroblast assessed as dead cell at 1 uM after 72 hrs by flow cytometry (reference value: 3%); assay type: cell-based
[19] = Induction of cell death in human Gingival fibroblast assessed as live cell at 1 uM after 72 hrs by flow cytometry (reference value: 97%); assay type: cell-based; conditions: gingival fibroblasts, read-out: Activity
Fibroblast [20] = test: Protection against H202-induced cell cycle blockade in human Gingival fibroblast assessed as accumulation at G0/G1 phase at 1 to 5 uM after 72 hrs by flow cytometry (reference value: 42.2%); assay type: functional; in short: as §2
Fibroblast [21] = test: Downregulation of LPS-induced IL-6 expression in human Gingival fibroblast at 1 to 5 uM after 72 hrs by RT-PCR analysis; assay type: functional, cell-based; in short: as §5
Fibroblast [22] = test: Protection against H202-induced cell death in human Gingival fibroblast assessed as live cell at 1 to 5 uM after 72 hrs by flow cytometry (reference value: 85.1%); assay type: functional
Fibroblast [23] = test: Protection against H202-induced cell cycle blockade in human Gingival fibroblast assessed as accumulation at G2/M phase at 1 to 5 uM after 72 hrs by flow cytometry (reference value: 39.3%); assay type: functional; in short: as §2
Fibroblast [24] = test: Protection against H202-induced cell cycle blockade in human Gingival fibroblast assessed as accumulation at S phase at 1 to 5 uM after 72 hrs by flow cytometry (reference value: 11.6%); assay type: functional; in short: as §2
Fibroblast [25] = test: Antioxidant activity in human Gingival fibroblast assessed as reduction in H202-induced intracellular ROS level by measuring ROS production at 1 to 5 uM after 72 hrs by H2DCFDA staining based fluorescence method (reference value: 181.9 +/- 7.4%); assay type: functional; design: scale not given: the % may be the effect or the level left; in short: as §1
Fibroblast [26] = test: Effect on p53 mRNA expression in human Gingival fibroblast at 1 uM after 72 hrs by RT-PCR method; assay type: ADME, cell-based; in short: as §4
Fibroblast [27] = test: Protection against H202-induced oxidative stress in human Gingival fibroblast assessed as reduction in p21 expression at 1 to 5 uM after 72 hrs by RT-PCR analysis; assay type: functional, cell-based; in short: as §4
Fibroblast [28] = test: Induction of cell proliferation in human Gingival fibroblast at 0.5 to 10 uM after 72 hrs by MTS assay; assay type: functional, cell-based
In short: (§6)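 Gingival fibroblasts seeded at 1500 cells/well, then starved 6 h in noncomplete medium after 24 h. Exposed for 72 h to 5 nM–50 μM (DMSO 0.5% final), with or without H2O2 200 μM. MTS absorbance read at 490 nm and expressed as % proliferation vs control set to 100%. Mean ± SD of three replicates from two experiments.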

Fibroblast [29] = test: Growth inhibition of human Gingival fibroblast at 50 uM after 72 hrs by MTS assay; assay type: cell-based; in short: as §6
Fibroblast [30] = test: Growth inhibition of human Gingival fibroblast at 5 uM after 72 hrs by MTS assay; assay type: cell-based; in short: as §3

Question: For CC(=O)N[C@@H](CS)C(=O)O [ACETYLCYSTEINE], which Activity (Fibroblast [1]) is on record?
Answer: 109.7%

Question: And the Activity (Fibroblast [2])?
Answer: 72.7%

Question: What about the Activity (Fibroblast [3]) of the same molecule?
Answer: 6.4%

Question: And the Activity (Fibroblast [4])?
Answer: 18.5%

Question: And the Activity (Fibroblast [5])?
Answer: 74.1%

Question: Which Activity (Fibroblast [6]) does the source give for C[C@@H]1O[C@@H](Oc2cc(O)c3c(=O)c(O[C@@H]4O[C@H](CO)[C@H](O)[C@H](O)[C@H]4O[C@@H]4O[C@H](CO)[C@@H](O)[C@H](O)[C@H]4O)c(-c4ccc(O)cc4)oc3c2)[C@H](O)[C@H](O)[C@H]1O here?
Answer: 125.6%

Question: What about the Activity (Fibroblast [7]) of the same molecule?
Answer: Non-Toxic

Question: What about the Activity (Fibroblast [8]) of the same molecule?
Answer: Active

Question: What about the Activity (Fibroblast [9]) of the same molecule?
Answer: Active

Question: And the Activity (Fibroblast [10])?
Answer: Toxic

Question: And the Activity (Fibroblast [11])?
Answer: 10%

Question: What about the Activity (Fibroblast [12]) of the same molecule?
Answer: Active

Question: What about the Activity (Fibroblast [13]) of the same molecule?
Answer: 10.5%

Question: What about the Activity (Fibroblast [14]) of the same molecule?
Answer: Active

Question: And the Activity (Fibroblast [15])?
Answer: 4.8%

Question: What about the Activity (Fibroblast [16]) of the same molecule?
Answer: 81.5%

Question: And the Activity (Fibroblast [17])?
Answer: Active

Question: What about the Activity (Fibroblast [18]) of the same molecule?
Answer: 6.7%

Question: What about the viability at 72 h, 1 µM [19] of the same molecule?
Answer: 93.3%

Question: What about the Activity (Fibroblast [5]) of the same molecule?
Answer: 68.8%

Question: What about the Activity (Fibroblast [20]) of the same molecule?
Answer: 69.8%

Question: What about the Activity (Fibroblast [21]) of the same molecule?
Answer: Active

Question: What about the Activity (Fibroblast [22]) of the same molecule?
Answer: 90%

Question: And the Activity (Fibroblast [23])?
Answer: 14.2%

Question: And the Activity (Fibroblast [24])?
Answer: 13%

Question: And the Activity (Fibroblast [25])?
Answer: 124.2%

Question: What about the Activity (Fibroblast [26]) of the same molecule?
Answer: Non-Toxic

Question: And the Activity (Fibroblast [27])?
Answer: Active

Question: With O=c1c(O)c(-c2ccc(O)cc2)oc2cc(O)cc(O)c12 [KAEMPFEROL] as the molecule, how does the Activity (Fibroblast [28]) read?
Answer: inactive

Question: And the “growth inhibition (GI)” value (Fibroblast [29])?
Answer: Toxic

Question: With O=c1c(O[C@@H]2O[C@H](CO)[C@H](O)[C@H](O)[C@H]2O[C@@H]2O[C@H](CO)[C@@H](O)[C@H](O)[C@H]2O)c(-c2ccc(O)cc2)oc2cc(O)cc(O)c12 as the molecule, how does the “growth inhibition (GI)” value (Fibroblast [30]) read?
Answer: Toxic

Question: For C[C@@H]1O[C@@H](Oc2cc(O)c3c(=O)c(O[C@@H]4O[C@H](CO)[C@H](O)[C@H](O)[C@H]4O[C@@H]4O[C@H](CO)[C@@H](O)[C@H](O)[C@H]4O)c(-c4ccc(O)c(O)c4)oc3c2)[C@H](O)[C@H](O)[C@H]1O, which “growth inhibition (GI)” value (Fibroblast [30]) is on record?
Answer: Toxic

Question: Which Activity (Fibroblast [17]) does the source give for O=c1c(O)c(-c2ccc(O)c(O)c2)oc2cc(O)cc(O)c12 [QUERCETIN] here?
Answer: Active

Question: What about the Activity (Fibroblast [28]) of the same molecule?
Answer: inactive

Question: What about the “growth inhibition (GI)” value (Fibroblast [29]) of the same molecule?
Answer: Toxic
